Laboratory results published in ChEMBL document CHEMBL1806473, “Structure-based optimization of click-based histone deacetylase inhibitors” (Eur J Med Chem, 2011).

Key:
RPMI-8226 = experiment: Antiproliferative activity against human RPMI8226 cells by SRB assay; format: functional
In short: (§1)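 Tested in the NCI in vitro human tumor cell line screen, run by the National Cancer Institute. Each compound was given at five concentrations (100, 10, 1.0, 0.1 and 0.01 μM). GI50 is the drug concentration that reduces growth of treated cells to half that of control cells during drug incubation, judged from the SRB signal.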

NCI-H322M = experiment: Antiproliferative activity against human NCI-H322M cells by SRB assay; format: functional; in short: as §1
NCI-H522 = experiment: Antiproliferative activity against human NCI-H522 cells by SRB assay; format: functional; in short: as §1
HCT-116 = experiment: Antiproliferative activity against human HCT116 cells by SRB assay; format: functional; in short: as §1
HT-29 [1] = experiment: Antiproliferative activity against human HT-29 cells by SRB assay; format: functional; in short: as §1
SF-268 = experiment: Antiproliferative activity against human SF268 cells by SRB assay; format: functional; in short: as §1
SF-295 [2] = experiment: Antiproliferative activity against human SF295 cells by SRB assay; format: functional; in short: as §1
SF-539 [3] = experiment: Antiproliferative activity against human SF539 cells by SRB assay; format: functional; in short: as §1
SNB-75 [4] = experiment: Antiproliferative activity against human SNB75 cells by SRB assay; format: functional
In short: (§2)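 Cell growth was tested in the NIH in vitro disease-oriented human tumor cell line screen, which NCI ran for these compounds. Compounds were tested at five concentrations (100, 10, 1.0, 0.1 and 0.01 μM), and growth was read by SRB signal. GI50 is the drug concentration that reduces growth of treated cells to half that of control cells during drug incubation.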

LOX IMVI = experiment: Antiproliferative activity against human LOXIMVI cells by SRB assay; format: functional; in short: as §1
SK-MEL-2 [5] = experiment: Antiproliferative activity against human SK-MEL-2 cells by SRB assay; format: functional; in short: as §1
SK-MEL-28 [6] = experiment: Antiproliferative activity against human SK-MEL-28 cells by SRB assay; format: functional; in short: as §1
SK-MEL-5 = experiment: Antiproliferative activity against human SK-MEL-5 cells by SRB assay; format: functional; in short: as §1
UACC-62 [7] = experiment: Antiproliferative activity against human UACC62 cells by SRB assay; format: functional; in short: as §2
OVCAR-3 [8] = experiment: Antiproliferative activity against human OVCAR3 cells by SRB assay; format: functional; in short: as §1
OVCAR-8 [9] = experiment: Antiproliferative activity against human OVCAR8 cells by SRB assay; format: functional; in short: as §1
SN12C [10] = experiment: Antiproliferative activity against human SN12C cells by SRB assay; format: functional; in short: as §1
UO-31 = experiment: Antiproliferative activity against human UO31 cells by SRB assay; format: functional; in short: as §2
MCF7 [11] = experiment: Antiproliferative activity against human MCF7 cells by SRB assay; format: functional; in short: as §1
BT-549 = experiment: Antiproliferative activity against human BT549 cells by SRB assay; format: functional; in short: as §1
T47D = experiment: Antiproliferative activity against human T47D cells by SRB assay; format: functional; in short: as §2
HL-60(TB) = experiment: Cytotoxicity against human HL-60(TB) cells; format: cell-based
MOLT-4 = experiment: Cytotoxicity against human MOLT4 cells; format: cell-based
SR = experiment: Cytotoxicity against human SR cells; format: cell-based
In short: (§3)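 Screened by NCI in its in vitro disease-oriented human tumour cell line panel. Compounds tested at five concentrations (100, 10, 1.0, 0.1 and 0.01 μM). Growth read by sulforhodamine B (SRB) signal. GI50 is the concentration reducing growth of treated cells to half that of control cells during the drug incubation.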

A549 = experiment: Cytotoxicity against human A549 cells; format: cell-based
In short: (§4)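 Tested in the NCI in vitro disease-oriented human tumour cell line screen, with screening performed by NCI. Growth was read by SRB signal over the drug incubation period at five concentrations: 100, 10, 1.0, 0.1 and 0.01 μM. GI50 is the concentration that reduces growth of treated cells to half that of control cells.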

EKVX = experiment: Cytotoxicity against human EKVX cells; format: cell-based; in short: as §4
HOP-62 = experiment: Cytotoxicity against human HOP62 cells; format: cell-based; in short: as §4
NCI-H226 = experiment: Cytotoxicity against human NCI-H226 cells; format: cell-based
NCI-H460 = experiment: Cytotoxicity against human NCI-H460 cells; format: cell-based
HT-29 [12] = experiment: Cytotoxicity against human HT-29 cells; format: cell-based; in short: as §4
KM12 = experiment: Cytotoxicity against human KM12 cells; format: cell-based
SW-620 = experiment: Cytotoxicity against human SW620 cells; format: cell-based; in short: as §3
SF-295 [13] = experiment: Cytotoxicity against human SF295 cells; format: cell-based; in short: as §4
SF-539 [14] = experiment: Cytotoxicity against human SF539 cells; format: cell-based; in short: as §4
SNB-19 = experiment: Cytotoxicity against human SNB19 cells; format: cell-based; in short: as §3
SNB-75 [15] = experiment: Cytotoxicity against human SNB75 cells; format: cell-based; in short: as §3
U-251 = experiment: Cytotoxicity against human U251 cells; format: cell-based; in short: as §3
SK-MEL-2 [16] = experiment: Cytotoxicity against human SK-MEL-2 cells; format: cell-based; in short: as §4
SK-MEL-28 [17] = experiment: Cytotoxicity against human SK-MEL-28 cells; format: cell-based
UACC-62 [18] = experiment: Cytotoxicity against human UACC62 cells; format: cell-based; in short: as §3
OVCAR-3 [19] = experiment: Cytotoxicity against human OVCAR3 cells; format: cell-based; in short: as §4
OVCAR-8 [20] = experiment: Cytotoxicity against human OVCAR8 cells; format: cell-based
SK-OV-3 = experiment: Cytotoxicity against human SKOV3 cells; format: cell-based
786-0 = experiment: Cytotoxicity against human 786-0 cells; format: cell-based
ACHN = experiment: Cytotoxicity against human ACHN cells; format: cell-based
CAKI-1 = experiment: Cytotoxicity against human Caki1 cells; format: cell-based
SN12C [21] = experiment: Cytotoxicity against human SN12C cells; format: cell-based; in short: as §3
PC-3 = experiment: Cytotoxicity against human PC3 cells; format: cell-based
MCF7 [22] = experiment: Cytotoxicity against human MCF7 cells; format: cell-based
MDA-MB-231 = experiment: Cytotoxicity against human MDA-MB-231 cells; format: functional; in short: as §4
[23] = Cytotoxicity against human Hs 578T cells; format: cell-based

For CC(C)C(/C=C/c1ccccc1)n1cc(/C=C/C(=O)NO)nn1 (stereo unspecified), the GI50 (RPMI-8226) was 317 nM, the GI50 (NCI-H322M) was 1360 nM and the GI50 (NCI-H522) was 582 nM. It also gave a GI50 (HCT-116) of 316 nM, a GI50 (HT-29 [1]) of 827 nM and a GI50 (SF-268) of 1870 nM. The GI50 (SF-295 [2]) was 1470 nM, the GI50 (SF-539 [3]) was 1190 nM and the GI50 (SNB-75 [4]) was 1820 nM. For the same compound, the GI50 (LOX IMVI) was 1180 nM, the GI50 (SK-MEL-2 [5]) was 1520 nM and the GI50 (SK-MEL-28 [6]) was 1590 nM. It also gave a GI50 (SK-MEL-5) of 730 nM, a GI50 (UACC-62 [7]) of 642 nM and a GI50 (OVCAR-3 [8]) of 1530 nM. It also gave a GI50 (OVCAR-8 [9]) of 816 nM, a GI50 (SN12C [10]) of 1860 nM and a GI50 (UO-31) of 1480 nM. The GI50 (MCF7 [11]) was 1320 nM, the GI50 (BT-549) was 3.28 µM and the GI50 (T47D) was 1240 nM. It also gave an LC50 (HL-60(TB)) of over 100 µM, an LC50 (MOLT-4) of over 100 µM and an LC50 (SR) of over 100 µM. It also gave an LC50 (A549) of 88.7 µM, an LC50 (EKVX) of over 100 µM and an LC50 (HOP-62) of 23.4 µM. The LC50 (NCI-H226) was 40.1 µM, the LC50 (NCI-H460) was 42.9 µM and the LC50 (HT-29 [12]) was over 100 µM. It also gave an LC50 (KM12) of 9.53 µM, an LC50 (SW-620) of 9.22 µM and an LC50 (SF-295 [13]) of 58.3 µM. It also gave an LC50 (SF-539 [14]) of 8.21 µM, an LC50 (SNB-19) of 66.6 µM and an LC50 (SNB-75 [15]) of 38.3 µM. The LC50 (U-251) was 5.66 µM, the LC50 (SK-MEL-2 [16]) was over 100 µM and the LC50 (SK-MEL-28 [17]) was 44.9 µM. For the same compound, the LC50 (UACC-62 [18]) was 6.61 µM, the LC50 (OVCAR-3 [19]) was 22.1 µM and the LC50 (OVCAR-8 [20]) was over 100 µM. For the same compound, the LC50 (SK-OV-3) was 27.8 µM, the LC50 (786-0) was 6.74 µM and the LC50 (ACHN) was 71.1 µM. The LC50 (CAKI-1) was 6.3 µM, the LC50 (SN12C [21]) was over 100 µM and the LC50 (PC-3) was 46.5 µM. The LC50 (MCF7 [22]) was over 100 µM, the LC50 (MDA-MB-231) was 73.4 µM and the LC50 [23] was over 100 µM.
